# Data: ChEMBL document CHEMBL5576109, “Hydantoin derivative dimers as broad-spectrum antimicrobial agents against ESKAPE pathogens with enhanced killing rate and stability” (RSC Med Chem, 2024)
# Tests used:
# Enterococcus faecalis = assay: Antibacterial activity against Enterococcus faecalis ATCC 29212 assessed as reduction bacterial growth after 16 hrs by TECAN SPARK microplate reader analysis; assay type: functional
# Summary of the method: (§1)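 Single colony grown overnight in 4 mL TSB at 37 °C, diluted 100-fold and grown to mid-log phase. Compounds 2-fold serially diluted in TSB and mixed 1:1 with bacteria in TSB (1 × 10^6 CFU/mL). Incubated 16 h at 37 °C, then A600 read. MIC taken as the lowest concentration giving complete growth inhibition.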
# Acinetobacter baumannii = assay: Antibacterial activity against Acinetobacter baumannii ATCC 19606 assessed as reduction bacterial growth after 16 hrs by TECAN SPARK microplate reader analysis; assay type: functional; summary of the method: as §1
# Staphylococcus aureus [1] = assay: Antibacterial activity against Staphylococcus aureus ATCC 29213 assessed as reduction bacterial growth after 16 hrs by TECAN SPARK microplate reader analysis; assay type: functional; summary of the method: as §1
# Klebsiella pneumoniae = assay: Antibacterial activity against Klebsiella pneumoniae ATCC 10031 assessed as reduction bacterial growth after 16 hrs by TECAN SPARK microplate reader analysis; assay type: functional; summary of the method: as §1
# Staphylococcus aureus [2] = assay: Antibacterial activity against methicillin-resistant Staphylococcus aureus ATCC 43300 assessed as reduction bacterial growth after 16 hrs by TECAN SPARK microplate reader analysis; assay type: functional
# Summary of the method: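 Broth microdilution in TSB: single colony grown overnight at 37 °C, diluted 100-fold and grown to mid-log phase. 2-fold serial compound dilutions mixed 1:1 with bacteria at 1 × 10^6 CFU/mL, incubated 16 h at 37 °C, absorbance read at 600 nm. MIC taken as lowest concentration giving complete growth inhibition.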
# Escherichia coli [3] = assay: Antibacterial activity against Escherichia coli ATCC 25922 assessed as reduction bacterial growth after 16 hrs by TECAN SPARK microplate reader analysis; assay type: functional; summary of the method: as §1
# [4] = Hemolytic activity in mouse red blood cells assessed as hemolysis incubated for 1 hr by TECAN SPARK microplate reader analysis; assay type: toxicity, cell-based, Erythrocyte; conditions: red blood cells (erythrocytes)
# Summary of the method: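 Mouse RBCs washed three times in 1× PBS by centrifugation (3500 rpm, 10 min) and made up as a 5% v/v suspension. Incubated with 2-fold serially diluted compound in PBS for 1 h at 37 °C, then centrifuged. Supernatant diluted in PBS and A540 read. % hemolysis calculated relative to 1% Triton X-100 (100%) and PBS (0%).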
# Pseudomonas aeruginosa = assay: Antibacterial activity against Pseudomonas aeruginosa CMCC 10104 assessed as reduction bacterial growth after 16 hrs by TECAN SPARK microplate reader analysis; assay type: functional; summary of the method: as §1
# Bacillus subtilis = assay: Antibacterial activity against Bacillus subtilis ATCC 6633 assessed as reduction bacterial growth after 16 hrs by TECAN SPARK microplate reader analysis; assay type: functional; summary of the method: as §1
# Escherichia coli [5] = assay: Drug resistance, ratio of MIC for Escherichia coli ATCC 25922 after 25 passages to MIC for Escherichia coli ATCC 25922 after initial exposure; assay type: functional
# Summary of the method: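 Serial passage resistance selection: after each broth MIC determination, bacteria from the 1/2 MIC well were withdrawn and diluted to 1 × 10^6 CFU/mL for the next MIC measurement. Repeated for 25 passages; MIC after passage 25 compared with the initial MIC.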
Compound,MIC (Enterococcus faecalis),MIC (Acinetobacter baumannii),MIC (Staphylococcus aureus [1]),MIC (Klebsiella pneumoniae),MIC (Staphylococcus aureus [2]),MIC (Escherichia coli [3]),HC50 at 1 h [4],MIC (Pseudomonas aeruginosa),MIC (Bacillus subtilis),Ratio (Escherichia coli [5])
CCCCCCN1C(=O)[C@H](CCCCN)N(Cc2ccc(C#Cc3ccc(CN4C(=O)N(CCCCCC)C(=O)[C@@H]4CCCCN)cc3)cc2)C1=O,7.81 µg/mL,7.81 µg/mL,1.95 µg/mL,7.81 µg/mL,62.5 µg/mL,7.81 µg/mL,18 µg/mL,15.6 µg/mL,3.91 µg/mL,–
CN(C)[C@@H]1C(O)=C(C(N)=O)C(=O)[C@@]2(O)C(O)=C3C(=O)c4c(O)cccc4[C@@](C)(O)[C@H]3C[C@@H]12 [TETRACYCLINE],–,–,0.98 µg/mL,–,–,7.81 µg/mL,–,–,–,–
CCCCCCCN1C(=O)[C@H](CCCCN)N(Cc2ccc(-c3ccc(CN4C(=O)N(CCCCCCC)C(=O)[C@@H]4CCCCN)cc3)cc2)C1=O,7.81 µg/mL,7.81 µg/mL,3.91 µg/mL,7.81 µg/mL,62.5 µg/mL,7.81 µg/mL,156 µg/mL,15.6 µg/mL,3.91 µg/mL,–
CCCCCCN1C(=O)[C@H](CCCCNC(=N)N)N(Cc2ccc3cc(CN4C(=O)N(CCCCCC)C(=O)[C@@H]4CCCCNC(=N)N)ccc3c2)C1=O,3.91 µg/mL,31.2 µg/mL,3.91 µg/mL,7.81 µg/mL,15.6 µg/mL,15.6 µg/mL,117 µg/mL,15.6 µg/mL,3.91 µg/mL,–
CCCCCCN1C(=O)[C@H](CCCCN)N(Cc2ccc(Oc3ccc(CN4C(=O)N(CCCCCC)C(=O)[C@@H]4CCCCN)cc3)cc2)C1=O,7.81 µg/mL,3.91 µg/mL,3.91 µg/mL,3.91 µg/mL,7.81 µg/mL,3.91 µg/mL,69 µg/mL,31.2 µg/mL,3.91 µg/mL,–
CCCCCCN1C(=O)[C@H](CCCCN)N(Cc2ccc(CN3C(=O)N(CCCCCC)C(=O)[C@@H]3CCCCN)cc2)C1=O,125 µg/mL,250 µg/mL,31.2 µg/mL,62.5 µg/mL,250 µg/mL,250 µg/mL,–,62.5 µg/mL,3.91 µg/mL,–
CCCCCCN1C(=O)[C@H](CCCCN)N(Cc2ccc(-c3ccc(-c4ccc(CN5C(=O)N(CCCCCC)C(=O)[C@@H]5CCCCN)cc4)cc3)cc2)C1=O,15.6 µg/mL,125 µg/mL,7.81 µg/mL,62.5 µg/mL,250 µg/mL,62.5 µg/mL,–,250 µg/mL,3.91 µg/mL,–
CC1(C)S[C@@H]2[C@H](NC(=O)Cc3ccccc3)C(=O)N2[C@H]1C(=O)O [PENICILLIN G],–,–,0.98 µg/mL,–,–,250 µg/mL,–,–,–,–
CCCCCCCCN1C(=O)[C@H](CCCCN)N(Cc2ccc(-c3ccc(CN4C(=O)N(CCCCCCCC)C(=O)[C@@H]4CCCCN)cc3)cc2)C1=O,31.2 µg/mL,62.5 µg/mL,31.2 µg/mL,62.5 µg/mL,250 µg/mL,250 µg/mL,–,250 µg/mL,15.6 µg/mL,–
O=C(O)c1cn(C2CC2)c2cc(N3CCNCC3)c(F)cc2c1=O [CIPROFLOXACIN],–,–,0.39 µg/mL,–,–,–,–,–,–,–
CCCCCCN1C(=O)[C@H](CCCCN)N(Cc2ccc3cc(CN4C(=O)N(CCCCCC)C(=O)[C@@H]4CCCCN)ccc3c2)C1=O,31.2 µg/mL,31.2 µg/mL,3.91 µg/mL,1.95 µg/mL,15.6 µg/mL,15.6 µg/mL,59.9 µg/mL,15.6 µg/mL,7.81 µg/mL,–
GENTAMICIN,–,–,–,–,–,–,–,–,–,32
NCCCC[C@H]1C(=O)N(C23C[C@H]4C[C@@H](C2)C[C@@H](C3)C4)C(=O)N1Cc1ccc(-c2ccc(CN3C(=O)N(C45C[C@H]6C[C@@H](C4)C[C@@H](C5)C6)C(=O)[C@@H]3CCCCN)cc2)cc1,7.81 µg/mL,15.6 µg/mL,1.95 µg/mL,7.81 µg/mL,125 µg/mL,62.5 µg/mL,33.6 µg/mL,250 µg/mL,7.81 µg/mL,–
CCCCCCN1C(=O)[C@H](CCCCN)N(Cc2cccc(CN3C(=O)N(CCCCCC)C(=O)[C@@H]3CCCCN)c2)C1=O,62.5 µg/mL,125 µg/mL,31.2 µg/mL,62.5 µg/mL,250 µg/mL,250 µg/mL,–,31.2 µg/mL,7.81 µg/mL,–
CCCCCCN1C(=O)[C@H](CCCCN)N(Cc2ccc(/C=C/c3ccc(CN4C(=O)N(CCCCCC)C(=O)[C@@H]4CCCCN)cc3)cc2)C1=O,7.81 µg/mL,15.6 µg/mL,3.91 µg/mL,3.91 µg/mL,31.2 µg/mL,31.2 µg/mL,43.5 µg/mL,15.6 µg/mL,7.81 µg/mL,–
COLISTIN,–,–,250 µg/mL,–,–,3.91 µg/mL,–,–,–,–
CC1(C)S[C@@H]2[C@H](NC(=O)[C@H](N)c3ccccc3)C(=O)N2[C@H]1C(=O)O [AMPICILLIN],–,–,0.98 µg/mL,–,–,250 µg/mL,–,–,–,–
CCCCCN1C(=O)[C@H](CCCCN)N(Cc2ccc(-c3ccc(CN4C(=O)N(CCCCC)C(=O)[C@@H]4CCCCN)cc3)cc2)C1=O,31.2 µg/mL,15.6 µg/mL,7.81 µg/mL,62.5 µg/mL,15.6 µg/mL,7.81 µg/mL,135 µg/mL,62.5 µg/mL,7.81 µg/mL,–
CCCCCCN1C(=O)[C@H](CCCCN)N(Cc2ccc(-c3ccc(CN4C(=O)N(CCCCCC)C(=O)[C@@H]4CCCCN)cc3)cc2)C1=O,7.81 µg/mL,3.91 µg/mL,1.95 µg/mL,1.95 µg/mL,7.81 µg/mL,1.95 µg/mL,32.8 µg/mL,15.6 µg/mL,1.95 µg/mL,–
CCCCCCN1C(=O)[C@H](CCCCN)N(Cc2cccc(-c3cccc(CN4C(=O)N(CCCCCC)C(=O)[C@@H]4CCCCN)c3)c2)C1=O,15.6 µg/mL,7.81 µg/mL,3.91 µg/mL,7.81 µg/mL,7.81 µg/mL,3.91 µg/mL,38 µg/mL,15.6 µg/mL,7.81 µg/mL,–
CN[C@H](CC(C)C)C(=O)N[C@H]1C(=O)N[C@@H](CC(N)=O)C(=O)N[C@H]2C(=O)N[C@H]3C(=O)N[C@H](C(=O)N[C@H](C(=O)O)c4cc(O)cc(O)c4-c4cc3ccc4O)[C@H](O)c3ccc(c(Cl)c3)Oc3cc2cc(c3O[C@@H]2O[C@H](CO)[C@@H](O)[C@H](O)[C@H]2O[C@H]2C[C@](C)(N)[C@H](O)[C@H](C)O2)Oc2ccc(cc2Cl)[C@H]1O [VANCOMYCIN],–,–,1.95 µg/mL,–,–,125 µg/mL,–,–,–,–
CCCCCCN1C(=O)[C@H](CCCCN)N(Cc2ccc(CCc3ccc(CN4C(=O)N(CCCCCC)C(=O)[C@@H]4CCCCN)cc3)cc2)C1=O,7.81 µg/mL,3.91 µg/mL,1.95 µg/mL,3.91 µg/mL,15.6 µg/mL,3.91 µg/mL,20.9 µg/mL,125 µg/mL,7.81 µg/mL,–
COc1cccc(OC)c1C(=O)N[C@@H]1C(=O)N2[C@@H]1SC(C)(C)[C@@H]2C(=O)O [METHICILLIN],–,–,–,–,250 µg/mL,–,–,–,–,–
CCCCCCN1C(=O)[C@H](CCCCN)N(Cc2ccc(CN3C(=O)N(CCCCCC)C(=O)[C@@H]3CCCCN)c3ccccc23)C1=O,62.5 µg/mL,125 µg/mL,15.6 µg/mL,31.2 µg/mL,125 µg/mL,125 µg/mL,–,62.5 µg/mL,15.6 µg/mL,–
CCCCCCCCCCCCN1C(=O)[C@H](CCCCN)N(Cc2ccc(-c3ccc(CN4C(=O)N(CCCCCCCCCCCC)C(=O)[C@@H]4CCCCN)cc3)cc2)C1=O,–,–,250 µg/mL,–,–,250 µg/mL,–,–,–,–
CO[C@H]1/C=C/O[C@@]2(C)Oc3c(C)c(O)c4c(O)c(c(/C=N/N5CCN(C)CC5)c(O)c4c3C2=O)NC(=O)/C(C)=C\C=C\[C@H](C)[C@H](O)[C@@H](C)[C@@H](O)[C@@H](C)[C@H](OC(C)=O)[C@@H]1C [RIFAMPIN],–,–,0.12 µg/mL,–,–,7.81 µg/mL,–,–,–,–
CCCCCCN1C(=O)[C@H](CCCCNC(=N)N)N(Cc2cccc(-c3cccc(CN4C(=O)N(CCCCCC)C(=O)[C@@H]4CCCCNC(=N)N)c3)c2)C1=O,7.81 µg/mL,15.6 µg/mL,1.95 µg/mL,3.91 µg/mL,7.81 µg/mL,7.81 µg/mL,73.7 µg/mL,15.6 µg/mL,3.91 µg/mL,–
CCCCN1C(=O)[C@H](CCCCN)N(Cc2ccc(-c3ccc(CN4C(=O)N(CCCC)C(=O)[C@@H]4CCCCN)cc3)cc2)C1=O,250 µg/mL,62.5 µg/mL,62.5 µg/mL,15.6 µg/mL,125 µg/mL,125 µg/mL,–,125 µg/mL,15.6 µg/mL,–
